According to ChEMBL document CHEMBL4177755, “Combating Drug-Resistant Fungi with Novel Imperfectly Amphipathic Palindromic Peptides” (J Med Chem, 2018):

How the values were obtained:
Escherichia coli [1] = experiment: Antibacterial activity against Escherichia coli ATCC 25922 after 18 hrs in presence of CaCl2 by broth dilution method; format: functional; details: ATCC 25922, 18 h
Candida albicans [2] = experiment: Fungicidal activity against fluconazole-resistant Candida albicans 17546 after 96 hrs; format: functional; details: Candida albicans, 17546, 96 h; read-out: MFC99.9
In short: (§1)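 After the 48 h, 28 °C broth microdilution in MOPS-buffered RPMI 1640 (inoculum (0.5−1) × 10^3 CFU/mL), 50 μL from each well was plated on YM agar for a further 48 h at 28 °C. MFC is the lowest concentration killing at least 99.9% of cells. Triplicate, three biological replicates.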

Escherichia coli [3] = experiment: Antibacterial activity against Escherichia coli 1005 after 24 hrs; format: functional; details: Escherichia coli, 1005, 24 h
In short: (§2)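 Broth microdilution. Mid-log bacteria in MHB at a final (0.5−1) × 10^5 CFU/mL were mixed with equal volumes of peptide serially diluted in 0.2% BSA. Plates were incubated 24 h at 37 °C and read at A492. MIC is the lowest concentration inhibiting 95% of growth. Each test was repeated at least 3 times.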

Candida albicans [4] = experiment: Fungicidal activity against Candida albicans SP3876 after 96 hrs; format: functional; details: SP3876, 96 h, read-out: MFC99.9; in short: as §1
Escherichia coli [5] = experiment: Antibacterial activity against Escherichia coli ATCC 25922 after 18 hrs in presence of KCl by broth dilution method; format: functional; details: ATCC 25922, 18 h
Candida tropicalis = experiment: Fungicidal activity against Candida tropicalis cgmcc 2.1975 after 96 hrs; format: functional; details: cgmcc 2.1975, 96 h, read-out: MFC99.9
In short: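 Wells from the 48 h, 28 °C RPMI 1640/MOPS microdilution plates were plated on YM agar and incubated a further 48 h at 28 °C. MFC is the lowest concentration killing at least 99.9% of cells. Run in triplicate with three biological replicates.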

Candida albicans [6] = experiment: Antifungal activity against Candida albicans SP3931 after 48 hrs by broth microdilution method; format: functional; details: SP3931, 48 h
In short: (§3)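 Modified CLSI M27-A2 broth microdilution. Yeast at (0.5−1) × 10^3 CFU/mL in MOPS-buffered RPMI 1640 was mixed 1:1 with peptide serially diluted in 0.2% BSA and incubated 48 h at 28 °C. Absorbance was read at 492 nm; MIC is the lowest concentration inhibiting 95% of growth. Triplicate, three biological replicates.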

Escherichia coli [7] = experiment: Antibacterial activity against Escherichia coli ATCC 25922 after 18 hrs in presence of MgCl2 by broth dilution method; format: functional; details: ATCC 25922, 18 h
Candida albicans [8] = experiment: Antifungal activity against Candida albicans 58288 after 48 hrs by broth microdilution method; format: functional; details: Candida albicans, 58288, 48 h; in short: as §3
Erythrocyte = experiment: Hemolytic activity in human RBC after 1 hr; format: ADME, cell-based
In short: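 Fresh human erythrocytes, diluted 10-fold in PBS pH 7.4, were mixed with equal volumes of peptide and held 1 h at 37 °C. After centrifugation at 1000g, supernatant hemoglobin was read at 576 nm. PBS set 0% and 0.1% Triton X-100 set 100% lysis. MHC is the concentration causing 10% hemolysis. At least three experiments were run, each in technical triplicate.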

Candida parapsilosis = experiment: Antifungal activity against Candida parapsilosis cgmcc 2.3989 after 48 hrs by broth microdilution method; format: functional; details: Lodderomyces parapsilosis, cgmcc 2.3989, 48 h
In short: (§4)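 Modified CLSI M27-A2 broth microdilution. Yeast were suspended in MOPS-buffered RPMI 1640 at a final (0.5−1) × 10^3 CFU/mL and mixed 1:1 with peptide serially diluted in 0.2% BSA. Plates were incubated 48 h at 28 °C and read at A492. MIC is the lowest concentration giving 95% inhibition. Run in triplicate with three biological replicates.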

Candida albicans [9] = experiment: Antifungal activity against Candida albicans SP3903 after 48 hrs by broth microdilution method; format: functional; details: SP3903, 48 h; in short: as §3
[10] = Bactericidal activity against Salmonella pullorum ATCC 7913; format: functional, Salmonella enterica subsp. enterica serovar Pullorum; details: Salmonella enterica, read-out: MBC99.9
In short: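 Wells from the 24 h, 37 °C MHB microdilution plates (bacteria at a final (0.5−1) × 10^5 CFU/mL; peptide diluted in 0.2% BSA) were plated on agar and incubated overnight. MBC is the lowest concentration killing >99.9% of cells. Each test was reproduced at least 3 times.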

Candida albicans [11] = experiment: Antifungal activity against Candida albicans cgmcc 2.2086 in presence of NaCl by broth dilution method; format: functional
Pichia kudriavzevii = experiment: Antifungal activity against Candida krusei cgmcc 2.1857 after 48 hrs by broth microdilution method; format: functional; details: cgmcc 2.1857, 48 h; in short: as §4
Candida albicans [12] = experiment: Fungicidal activity against Candida albicans isolated from alveolar fluid after 96 hrs; format: functional; details: read-out: MFC99.9; in short: as §1
Salmonella typhimurium = experiment: Antibacterial activity against Salmonella typhimurium ATCC 14028 after 24 hrs; format: functional, Salmonella enterica subsp. enterica serovar Typhimurium; details: Salmonella enterica, ATCC 14028, 24 h; in short: as §2
Candida albicans [13] = experiment: Antifungal activity against fluconazole-resistant Candida albicans 56452 after 48 hrs by broth microdilution method; format: functional; details: Candida albicans, 56452, 48 h; in short: as §3
Candida albicans [14] = experiment: Fungicidal activity against Candida albicans cgmcc 2.2086 after 96 hrs; format: functional; details: cgmcc 2.2086, 96 h, read-out: MFC99.9; in short: as §1
Candida albicans [15] = experiment: Fungicidal activity against Candida albicans SP3931 after 96 hrs; format: functional; details: SP3931, 96 h, read-out: MFC99.9; in short: as §1
Candida albicans [16] = experiment: Fungicidal activity against fluconazole-resistant Candida albicans 56214 after 96 hrs; format: functional; details: Candida albicans, 56214, 96 h; read-out: MFC99.9; in short: as §1
Candida albicans [17] = experiment: Antifungal activity against fluconazole-resistant Candida albicans 17546 after 48 hrs by broth microdilution method; format: functional; details: Candida albicans, 17546, 48 h; in short: as §3
Candida albicans [18] = experiment: Antifungal activity against Candida albicans SP3902 after 48 hrs by broth microdilution method; format: functional; details: SP3902, 48 h; in short: as §3
[19] = Cytotoxicity against mouse RAW264.7 cells assessed as cell viability at 2 to 64 uM after 24 hrs by MTT assay relative to control; format: cell-based; details: read-out: Activity
In short: (§5)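 MTT viability assay. RAW264.7 or HEK293T cells at (1.0−2.0) × 10^5 per well were exposed to a peptide concentration series for 24 h at 37 °C in 5% CO2. MTT was then added at 0.5 mg/mL final for 4 h; formazan was dissolved in DMSO and read at 570 nm. Results average three independent trials.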

Staphylococcus aureus = experiment: Antibacterial activity against Staphylococcus aureus ATCC 25923 after 24 hrs; format: functional; details: ATCC 25923, 24 h
In short: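 Modified NCCLS broth microdilution. Mid-log bacteria at (0.5−1) × 10^5 CFU/mL in MHB were mixed 1:1 with peptide serially diluted in 0.2% BSA and incubated 24 h at 37 °C. Absorbance was read at 492 nm; MIC is the lowest concentration inhibiting 95% of growth. At least 3 repeats.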

Candida albicans [20] = experiment: Antifungal activity against Candida albicans SP3876 after 48 hrs by broth microdilution method; format: functional; details: SP3876, 48 h; in short: as §3
[21] = Cytotoxicity against HEK293T cells assessed as cell viability at 2 to 64 uM after 24 hrs by MTT assay relative to control; format: cell-based, HEK-293T; details: human, read-out: Activity; in short: as §5

For H-RFRFFFRFR-NH2, the MIC (Escherichia coli [1]) was 4 µM, the MFC (Candida albicans [2]) was 4 µM and the MIC95 (Escherichia coli [3]) was 4 µM. It also gave an MFC (Candida albicans [4]) of 8 µM, an MIC (Escherichia coli [5]) of 4 µM and an MFC (Candida tropicalis) of 4 µM. It also gave an MIC95 (Candida albicans [6]) of 8 µM, an MIC (Escherichia coli [7]) of 2 µM and an MIC95 (Candida albicans [8]) of 8 µM. For the same substance, the HC10 (Erythrocyte) was > 128 µM, the MIC95 (Candida parapsilosis) was 16 µM and the MIC95 (Candida albicans [9]) was 4 µM. For the same substance, the MBC [10] was 8 µM, the MIC (Candida albicans [11]) was 32 µM and the MIC95 (Pichia kudriavzevii) was 4 µM. It also gave an MFC (Candida albicans [12]) of 16 µM, an MIC95 (Salmonella typhimurium) of 4 µM and an MIC95 (Candida albicans [13]) of 4 µM. It also gave an MFC (Candida albicans [14]) of 16 µM, an MFC (Candida albicans [15]) of 16 µM and an MFC (Candida albicans [16]) of 16 µM. For the same substance, the MIC95 (Candida albicans [17]) was 4 µM, the MIC95 (Candida albicans [18]) was 4 µM and the viability at 24 h, up to 64 µM [19] was 70 to 80%. The MIC95 (Staphylococcus aureus) was 4 µM, the MIC95 (Candida albicans [20]) was 8 µM and the viability at 24 h, up to 64 µM [21] was 70 to 80%.

With H-RIIRRIRRIIR-NH2 the MIC (Escherichia coli [1]) was 32 µM, the MFC (Candida albicans [2]) was 16 µM and the MIC95 (Escherichia coli [3]) was 8 µM. It also gave an MFC (Candida albicans [4]) of 16 µM, an MIC (Escherichia coli [5]) of 16 µM and an MFC (Candida tropicalis) of 2 µM. It also gave an MIC95 (Candida albicans [6]) of 16 µM, an MIC (Escherichia coli [7]) of 16 µM and an MIC95 (Candida albicans [8]) of 8 µM. For the same substance, the HC10 (Erythrocyte) was > 128 µM, the MIC95 (Candida parapsilosis) was > 64 µM and the MIC95 (Candida albicans [9]) was 4 µM. For the same substance, the MBC [10] was 64 µM, the MIC (Candida albicans [11]) was 64 µM and the MIC95 (Pichia kudriavzevii) was 4 µM. It also gave an MFC (Candida albicans [12]) of 32 µM, an MIC95 (Salmonella typhimurium) of 16 µM and an MIC95 (Candida albicans [13]) of 8 µM. The MFC (Candida albicans [14]) was 64 µM, the MFC (Candida albicans [15]) was 32 µM and the MFC (Candida albicans [16]) was 16 µM. The MIC95 (Candida albicans [17]) was 16 µM, the MIC95 (Candida albicans [18]) was 16 µM and the viability at 24 h, up to 64 µM [19] was 70 to 80%. It also gave an MIC95 (Staphylococcus aureus) of 32 µM, an MIC95 (Candida albicans [20]) of 8 µM and a viability at 24 h, up to 64 µM [21] of 70 to 80%.
